The values below come from ChEMBL document CHEMBL4190402, “Development of a Novel Human Parathyroid Hormone Receptor 1 (hPTHR1) Agonist (CH5447240), a Potent and Orally Available Small Molecule for Treatment of Hypoparathyroidism” (J Med Chem, 2018).

As a reminder, the EC20 is the concentration needed for an effect of 20%. As a reminder, the solubility is the dissolved amount per volume that the medium holds. A lower solubility goes with little dissolved substance. Usually EC50 stands for the concentration giving half of the maximal effect.

One data set concerns LLC-PK1. The data set can be described thus: Induction of cAMP production in porcine LLC-PK1 cells after 20 mins by enzyme immunoassay. Type of data set: functional, cell-based. As to conditions: Sus scrofa. In outline: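 Counter-screen on parent LLC-PK1 cells lacking hPTHR1. Conditions match the HKRK-B7 assay: 20 min at 37°C in IBMX-containing assay medium, then cAMP read by EIA.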
On the technique in general: Cyclic AMP is a second messenger, typically raised through Gs and lowered through Gi signalling.

Data set [1] concerns the target T1, Parathyroid hormone/parathyroid hormone-related peptide receptor (Homo sapiens) (UniProt Q03431).
T1 sequence (whole entry): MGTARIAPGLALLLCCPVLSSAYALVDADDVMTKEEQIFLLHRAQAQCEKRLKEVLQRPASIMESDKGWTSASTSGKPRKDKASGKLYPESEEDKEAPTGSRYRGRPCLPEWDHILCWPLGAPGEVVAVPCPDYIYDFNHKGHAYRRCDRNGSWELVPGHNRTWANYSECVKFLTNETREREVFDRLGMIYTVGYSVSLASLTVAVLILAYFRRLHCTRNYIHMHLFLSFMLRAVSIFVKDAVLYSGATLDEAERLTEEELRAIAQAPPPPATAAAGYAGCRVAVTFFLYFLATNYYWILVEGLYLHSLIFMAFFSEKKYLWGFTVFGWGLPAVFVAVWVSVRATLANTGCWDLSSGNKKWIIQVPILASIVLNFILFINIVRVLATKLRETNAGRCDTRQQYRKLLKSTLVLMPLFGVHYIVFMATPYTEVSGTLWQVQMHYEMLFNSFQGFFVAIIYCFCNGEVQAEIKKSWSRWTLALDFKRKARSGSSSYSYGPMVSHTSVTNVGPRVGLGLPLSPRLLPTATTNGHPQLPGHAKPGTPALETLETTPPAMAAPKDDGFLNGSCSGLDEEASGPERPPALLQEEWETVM
The data set can be described thus: Agonist activity at human PTHR1 expressed in HKRKB7 cells assessed as accumulation of intracellular cAMP at 1 mM after 20 mins by enzyme immunoassay relative to human PTH (1 to 34 residues). Type of data set: functional, cell-based. In outline: (§1)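 HKRK-B7 cells (LLC-PK1 stably expressing hPTHR1), 1.0 x 10^3 per well, seeded overnight, then exposed to serially diluted compound in McCoy's 5A with 2 mg/ml BSA, 1 mmol/l IBMX and 2 mmol/l HEPES for 20 min at 37°C. Cells washed, frozen, lysed in 50 mmol/l HCl, cAMP read by EIA.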

Data set [2] deals with Rattus norvegicus. The data set can be described thus: In vivo agonist activity at PTHR1 in Crl:CD(SD) rat TPTX model assessed as increase in serum calcium levels at 9 nmol/kg, sc administered as single dose measured after 24 hrs by o-cresolphthalein complexone method. Format: functional, organism-based. In outline:
(§2)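 Female 6-week-old Crl:CD(SD) rats after surgical TPTX; those with serum Ca <8.0 mg/dl at day 5 were used, and treatment began day 6. Single sc dose of hPTH(1-34) at 9 nmol/kg, or phosphate-citrate buffer pH 6.0 vehicle, n=5 per group. Jugular blood taken under isoflurane before dosing and at 0.5–24 h. Serum Ca measured by o-CPC, Pi by xanthine oxidase. Mean ± SEM.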

Data set [3] has as its system Rattus norvegicus. The data set can be described thus: In vivo agonist activity at PTHR1 in Crl:CD(SD) rat TPTX model assessed as decrease in serum phosphorus levels 9 nmol/kg, sc administered as single dose measured after 24 hrs by xanthine oxidase method. Format: functional, organism-based. In outline:
as §2

For data set [4], the target named is T1, Parathyroid hormone/parathyroid hormone-related peptide receptor (Homo sapiens). The data set can be described thus: (§3) Agonist activity at human PTHR1 expressed in HKRKB7 cells assessed as accumulation of intracellular cAMP after 20 mins by enzyme immunoassay. Type of data set: functional, cell-based. In outline:
as §1

Data set [5] can be described thus: Solubility of the compound in PBS at pH 6.5 at 1 mM by HPLC-UV analysis. Format: physicochemical. As to conditions: for solubility: buffer, pH 6.5, 1000 µM, BLD = below limit of detection; for solubility at 1000 µM: PBS, pH 6.5. In outline:
(§4)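 A 1 mM DMSO stock (50 µL) was freeze-dried, then the residue taken up in 50 mM PBS pH 6.5 or FaSSIF pH 6.5. Sonicated 10 min, shaken 2 h, centrifuged, filtered. Filtrate concentration determined by HPLC-UV against each compound's calibration curve.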

The nature of data set [6]: Intrinsic clearance in human liver microsomes assessed per mg protein at 1 uM after 30 mins in presence of NADPH by LC-MS/MS analysis. Format: ADME, microsome. The settings on record: read-out: CLH. (Liver microsomes are vesicles of endoplasmic reticulum, rich in cytochrome P450 enzymes.)
Data set [7] can be described thus: Solubility of the compound in FaSSIF at 1 mM by HPLC-UV analysis. Format: physicochemical. The settings on record: for solubility at 1000 µM: FaSSIF. In outline:
as §4

Data set [8] is described as follows: Intrinsic clearance in human liver microsomes assessed per mg protein at 1 uM after 30 mins in absence of NADPH by LC-MS/MS analysis. Format: ADME, microsome. The settings on record: liver microsomes, read-out: CLH.
Data set [9] has as its target T2, Parathyroid hormone/parathyroid hormone-related peptide receptor (Homo sapiens, UniProt Q03431).
T2 sequence (Q03431 whole entry): T1 sequence (whole entry)
The data set is described as §3. Format: functional, cell-based. In outline:
as §1

≈ marks a conversion by molar mass, not a printed value. Calls of active or inactive are those of the source. No cut-off for these calls is given here. Where only a bound is given, the exact number is not on record here.

Consider `O=C(O)c1ccc(C2=NC3(CCN(S(=O)(=O)c4cccc(Cl)c4)CC3)C(=O)N2)cc1`, for which the outcome in the data set on LLC-PK1 was inactive. For the same compound, in data set [1], the Activity worked out at 1.3%.

Regarding `CC[C@H](C)[C@H](NC(=O)[C@H](CCC(=O)O)NC(=O)[C@H](CO)NC(=O)[C@@H](NC(=O)[C@@H](N)CO)C(C)C)C(=O)N[C@@H](CCC(N)=O)C(=O)N[C@@H](CC(C)C)C(=O)N[C@@H](CCSC)C(=O)N[C@@H](Cc1cnc[nH]1)C(=O)N[C@@H](CC(N)=O)C(=O)N[C@@H](CC(C)C)C(=O)NCC(=O)N[C@@H](CCCCN)C(=O)N[C@@H](Cc1cnc[nH]1)C(=O)N[C@@H](CC(C)C)C(=O)N[C@@H](CC(N)=O)C(=O)N[C@@H](CO)C(=O)N[C@@H](CCSC)C(=O)N[C@@H](CCC(=O)O)C(=O)N[C@@H](CCCNC(=N)N)C(=O)N[C@H](C(=O)N[C@@H](CCC(=O)O)C(=O)N[C@@H](Cc1c[nH]c2ccccc12)C(=O)N[C@@H](CC(C)C)C(=O)N[C@@H](CCCNC(=N)N)C(=O)N[C@@H](CCCCN)C(=O)N[C@@H](CCCCN)C(=O)N[C@@H](CC(C)C)C(=O)N[C@@H](CCC(N)=O)C(=O)N[C@@H](CC(=O)O)C(=O)N[C@H](C(=O)N[C@@H](Cc1cnc[nH]1)C(=O)N[C@@H](CC(N)=O)C(=O)N[C@@H](Cc1ccccc1)C(=O)O)C(C)C)C(C)C`, the result in the data set with Rattus norvegicus [2] and with Rattus norvegicus [3] was Active.

Turning to `C[C@H]1CC[C@H](C2=NC3(CCN(S(=O)(=O)c4cccc(Cl)c4)CC3)C(=O)N2)CC1`, in the data set on LLC-PK1, the outcome was inactive. Also, in [1], the Activity came to 35%.

As to `O=C1NC(C2CCCCC2)=NC12CCN(S(=O)(=O)Cc1ccccc1)CC2`, the result with LLC-PK1 was inactive. In addition, in data set [4], the EC20 was more than 1000 µM.

In the case of `O=C1NC(c2ccc(Cl)cc2Cl)=NC12CCN(S(=O)(=O)CCc1cccc3ccccc13)CC2`, the result in the data set on LLC-PK1 was inactive. Besides, in [4], the EC20 was 150 µM.

For `O=C1NC(C2CCCCC2)=NC12CCN(S(=O)(=O)CCc1ccncc1)CC2`, the result in the data set on LLC-PK1 was inactive. Also, the EC20 in data set [4] is more than 1000 µM.

`O=C1NC(c2ccccc2)=NC12CCN(S(=O)(=O)c1cccc(Cl)c1)CC2`: the result in the data set with LLC-PK1 was inactive. For the same compound, the Activity in data set [1] was 1.9%.

Take `O=C1NC(c2ccccc2Cl)=NC12CCN(S(=O)(=O)c1cccc(Cl)c1)CC2`: the outcome with LLC-PK1 was inactive. In addition, the Activity in [1] was 18%.

In the case of `O=C1NC(C2CCCCC2)=NC12CCN(S(=O)(=O)CCc1cccc3ccccc13)CC2`, in the data set on LLC-PK1, the result was inactive. The EC20 in [4] is 15 µM. Further, the solubility result in data set [5] is “Bld”. The microsomal CLint at 1 µM in data set [6] came to 300 µL/min/mg. In data set [7], this compound returned a solubility at 1000 µM of 3.1 µg/mL (≈ 6.83 µM).

With `O=C1NC(C2CCCCC2)=NC12CCN(S(=O)(=O)c1cccc3ccccc13)CC2`, in the data set on LLC-PK1, the result was inactive. Besides, the EC20 in [4] was determined as 220 µM.

Take `O=C1NC(C2CCCCC2)=NC12CCN(S(=O)(=O)CCc1ccccc1)CC2`: in the data set on LLC-PK1, the outcome was inactive. Moreover, the EC20 in [4] was found to be 240 µM.

As for `O=C1NC(c2ccncc2)=NC12CCN(S(=O)(=O)c1cccc(Cl)c1)CC2`, the result in the data set with LLC-PK1 was inactive. Moreover, in [1], the Activity turned out to be 1%.

With `CC(=O)Nc1ccc(CCS(=O)(=O)N2CCC3(CC2)N=C(C2CCCCC2)NC3=O)c(C)c1`, in the data set on LLC-PK1, the result was inactive. Also, the microsomal CLint at 1 µM amounted to 33 µL/min/mg in data set [8] and 46 µL/min/mg in [6]. Further, in data set [4], the EC20 was determined as 11 µM. For the same compound, in data set [9], the EC50 stood at 50 µM. The values for the solubility at 1000 µM in [5] and in data set [7] were 280 µg/mL (≈ 590 µM) and 400 µg/mL (≈ 843 µM), respectively.

Turning to `Cc1ccccc1CCS(=O)(=O)N1CCC2(CC1)N=C(C1CCCCC1)NC2=O`, in the data set on LLC-PK1, the outcome was inactive. In [4], the EC20 came to 30 µM. Moreover, the EC50 in data set [9] was more than 1000 µM. Besides, the values for the solubility at 1000 µM in [5] and in data set [7] were 11 µg/mL (≈ 26.3 µM) and 15 µg/mL (≈ 35.9 µM), respectively. Besides, the microsomal CLint at 1 µM in [6] is 100 µL/min/mg.

For `Cc1cc(N(C)C(N)=O)cc(C)c1CCS(=O)(=O)N1CCC2(CC1)N=C(C1CCCCC1)NC2=O`, the result in the data set with LLC-PK1 was inactive. In [4], the EC20 came out at 8.1 µM. For the same compound, the EC50 in data set [9] is 67 µM. For the same compound, the solubility at 1000 µM came to 290 µg/mL (≈ 576 µM) in [5] and 450 µg/mL (≈ 893 µM) in data set [7]. Besides, the microsomal CLint at 1 µM in [6] came to 23 µL/min/mg.

Consider `O=C1NC(c2ccc(Cl)cc2)=NC12CCN(S(=O)(=O)c1cccc(Cl)c1)CC2`, for which the outcome in the data set with LLC-PK1 was inactive. Moreover, in data set [1], the Activity was found to be 22%.

Consider `O=C1NC(C2CCCCC2)=NC12CCN(S(=O)(=O)c1cccc(Cl)c1)CC2`, for which the outcome with LLC-PK1 was inactive. The EC20 in data set [4] amounted to 140 µM. Moreover, the Activity in [1] was determined as 45%.

Consider `Cc1cc(N2CCNC2=O)cc(C)c1CCS(=O)(=O)N1CCC2(CC1)N=C(C1CCCCC1)NC2=O`, for which, in the data set with LLC-PK1, the result was inactive. Besides, the microsomal CLint at 1 µM was found to be 3.4 µL/min/mg in data set [8] and 62 µL/min/mg in [6]. Besides, the EC20 in [4] was 240 µM. The EC50 in data set [9] is more than 1000 µM. Besides, the solubility entry is “Bld” in [5] and “Bld” in data set [7] (simulated gi fluid, 1000 µM, BLD = below limit of detection).

Turning to `O=C1NC(c2ccc(Cl)cc2Cl)=NC12CCN(S(=O)(=O)c1cccc(Cl)c1)CC2`, the outcome in the data set with LLC-PK1 was inactive. For the same compound, the EC20 in data set [4] stood at 530 µM. The EC50 in data set [9] was more than 1000 µM. The Activity in [1] worked out at 23%.

On to `CC(=O)Nc1cc(C)c(CCS(=O)(=O)N2CCC3(CC2)N=C(C2CCCCC2)NC3=O)c(C)c1`, for which the result in the data set with LLC-PK1 was inactive. Further, the microsomal CLint at 1 µM in data set [8] stood at 18 µL/min/mg; in data set [6] it was 39 µL/min/mg. Also, the EC20 in data set [4] was 6.4 µM. Further, in data set [9], the EC50 was determined as 26 µM. Besides, the solubility at 1000 µM in data set [5] was 8 µg/mL (≈ 16.4 µM); in data set [7] it was 38 µg/mL (≈ 77.8 µM).
